Results: ChEMBL document CHEMBL1137922, “Synthesis and activity of novel analogs of hemiasterlin as inhibitors of tubulin polymerization: modification of the A segment” (Bioorg Med Chem Lett, 2004)
Activity calls are given as the source filed them. No cut-off for these calls is given here.

Experiments:
KB85 (Homo sapiens) = test: Concentration required to kill human epidermoid KB85 cell lines containing moderate levels of P-glycoprotein after 3 days of continuous exposure; conditions: KB85, 72 h
KB 3-1 = test: Concentration required to kill human epidermoid KB-3-1 cell lines containing very low levels of P-glycoprotein after 3 days of continuous exposure; assay type: functional, cell-based; conditions: KB 3-1, 72 h
Method in brief: (§1)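 KB-3-1, KB85 and KBV1 cells were plated at densities set to reach 60–90% confluence at analysis. Compounds were serially diluted in medium as 2× stocks and added in duplicate. After 3 days of incubation, cell survival was read by SRB assay and reported as IC50.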

KB [1] = test: Concentration required to kill human epidermoid KBV1 cell lines containing very high levels of P-glycoprotein after 3 days of continuous exposure; assay type: functional, cell-based; conditions: 72 h
Method in brief: as §1

Bos taurus [2] = species on record: Bos taurus; test: Percent inhibition of bovine microtubule-assisted protein (MAP) rich tubulin polymerisation at concentration of 0.3 uM; assay type: functional
Method in brief: (§2)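 Bovine MAP-rich tubulin (final 1.5 mg/mL) was prepared in cold PEM buffer (80 mM NaPIPES pH 6.9, 1 mM MgCl2, 1 mM EGTA) with 1 mM GTP and spun at 12,000g for 10 min at 4 C. It was added to duplicate compound wells (final 0.3 µM); controls held 0.3% DMSO. A340 was read every minute for 60 min at 24 C.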

Bos taurus [3] = species on record: Bos taurus; test: Percent inhibition of bovine microtubule-assisted protein (MAP) rich tubulin polymerisation at concentration of 0.3 uM; (result for 2); assay type: functional
Method in brief: as §2

Mus musculus [4] = species on record: Mus musculus; test: Effect at 2 mpk against HCT-15 cell line expressing P-glycoprotein transporter in athymic mice; Active; assay type: functional, organism-based
Mus musculus [5] = species on record: Mus musculus; test: Effect at 2 mpk against DLD1 cell line expressing P-glycoprotein transporter in athymic mice; Active; assay type: functional, organism-based; conditions: DLD-1
Mus musculus [6] = species on record: Mus musculus; test: Effect at 2 mpk against MX1W cell line expressing P-glycoprotein transporter in athymic mice; Active; assay type: functional, organism-based
Mus musculus [7] = test: Minimum tolerated dose against Lox melanoma human xenograft models in athymic mice; assay type: functional
Mus musculus [8] = test: Minimum effective dose against Lox melanoma human xenograft models in athymic mice; assay type: functional
Method in brief: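 Lox melanoma cells (1.5–7 × 10^6) were injected sc into athymic mice. At 80–100 mg tumour mass, animals were randomised into groups of 5 or 10 and dosed iv in saline. Tumour length and width were measured weekly, with mass = (L·W²)/2. Relative tumour growth and %T/C were calculated.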

Mus musculus [9] = species on record: Mus musculus; test: Effect at 4 mpk against DLD1 cell line expressing P-glycoprotein transporter in athymic mice; Active; assay type: functional, organism-based; conditions: DLD-1
Mus musculus [10] = species on record: Mus musculus; test: Effect at 1.6 mpk against HCT-15 cell line expressing P-glycoprotein transporter in athymic mice; Active; assay type: functional, organism-based
Mus musculus [11] = species on record: Mus musculus; test: Effect at 1.6 mpk against DLD1 cell line expressing P-glycoprotein transporter in athymic mice; Active; assay type: functional, organism-based; conditions: DLD-1
Mus musculus [12] = species on record: Mus musculus; test: Effect at 1.6 mpk against MX1W cell line expressing P-glycoprotein transporter in athymic mice; Active; assay type: functional, organism-based
Mus musculus [13] = species on record: Mus musculus; test: Effect at 1.5 mpk against MX1W cell line expressing P-glycoprotein transporter in athymic mice; Active; assay type: functional, organism-based
Mus musculus [14] = species on record: Mus musculus; test: Effect at 1.5 mpk against HCT-15 cell line expressing P-glycoprotein transporter in athymic mice; Active; assay type: functional, organism-based
Mus musculus [15] = species on record: Mus musculus; test: Effect at 1.5 mpk against DLD1 cell line expressing P-glycoprotein transporter in athymic mice; Active; assay type: functional, organism-based; conditions: DLD-1
Mus musculus [16] = species on record: Mus musculus; test: Effect at 3 mpk against HCT-15 cell line expressing P-glycoprotein transporter in athymic mice; inactive; assay type: functional, organism-based
Mus musculus [17] = species on record: Mus musculus; test: Effect at 3 mpk against MX1W cell line expressing P-glycoprotein transporter in athymic mice; Active; assay type: functional, organism-based
Bos taurus [18] = species on record: Bos taurus; test: Percent inhibition of bovine microtubule-assisted protein (MAP) rich tubulin polymerisation at concentration of 0.3 uM; Not applicable; assay type: functional
Method in brief: as §2

KB [19] = test: Concentration required to kill 50% of human epidermoid KBV1 cell lines containing very high levels of P-glycoprotein after 3 days of continuous exposure; assay type: functional, cell-based; conditions: 72 h
Method in brief: as §1

SMILES | IC50 (KB85 (Homo sapiens)) [nM] | IC50 (KB 3-1) [nM] | IC50 (KB [1]) [nM] | Inhibition (Bos taurus [2]) [%] | Inhibition (Bos taurus [3]) [%] | other results
CN[C@@H](C(=O)N[C@H](C(=O)N(C)[C@H](/C=C(\C)C(=O)O)C(C)C)C(C)(C)C)C(C)(C)c1cccc(C)c1 | 19.9 | 7.9 | 446 | 88 | 89 | –
CN[C@H](C(=O)N[C@H](C(=O)N(C)[C@H](/C=C(\C)C(=O)O)C(C)C)C(C)(C)C)C(C)(C)c1cccc(C(C)=O)c1 | 5.8 | 1.9 | 370 | 93 | 87 | –
CCOC(=O)/C(C)=C/[C@H](C(C)C)N(C)C(=O)[C@@H](NC(=O)[C@@H](NC)C(C)(C)c1ccc(C)c(C)c1)C(C)(C)C | 24 | 9.1 | 191 | 49 | 92 | Effect (Mus musculus [4]): Active; Effect (Mus musculus [5]): Active; Effect (Mus musculus [6]): Active; MTD (Mus musculus [7]): >2 mpk; MED (Mus musculus [8]): 0.5 mpk
CCOC(=O)/C(C)=C/[C@H](C(C)C)N(C)C(=O)[C@@H](NC(=O)[C@H](NC)C(C)(C)c1cccc(C)c1)C(C)(C)C | 1700 | 263 | 3000 | 26 | 94 | –
CN[C@H](C(=O)N[C@H](C(=O)N(C)[C@H](/C=C(\C)C(=O)O)C(C)C)C(C)(C)C)C(C)(C)c1cccc(C(F)(F)F)c1 | 1.7 | 0.65 | 42.7 | 98 | 96 | MTD (Mus musculus [7]): >5 mpk; MED (Mus musculus [8]): 1 mpk
CN[C@@H](C(=O)N[C@H](C(=O)N(C)[C@H](/C=C(\C)C(=O)O)C(C)C)C(C)(C)C)C(C)(C)c1ccc(C)cc1 | 27.5 | 17 | 1070 | 95 | 94 | –
CN[C@H](C(=O)N[C@H](C(=O)N(C)[C@H](/C=C(\C)C(=O)O)C(C)C)C(C)(C)C)C(C)(C)c1cccc(-c2ccccc2)c1 | 5.4 | 1.9 | 149 | 86 | 84 | –
C=Cc1cccc(C(C)(C)[C@H](NC)C(=O)N[C@H](C(=O)N(C)[C@H](/C=C(\C)C(=O)O)C(C)C)C(C)(C)C)c1 | 2 | 0.86 | 130 | 88 | 90 | –
CN[C@H](C(=O)N[C@H](C(=O)N(C)[C@H](/C=C(\C)C(=O)O)C(C)C)C(C)(C)C)C(C)(C)c1cccs1 | 3.9 | 2 | 162 | 92 | 88 | MTD (Mus musculus [7]): >5 mpk; MED (Mus musculus [8]): 1 mpk
CN[C@H](C(=O)N[C@H](C(=O)N(C)[C@H](/C=C(\C)C(=O)O)C(C)C)C(C)(C)C)C(C)(C)c1cccc(F)c1 | 1.8 | 1 | 77 | 103 | 93 | –
CN[C@H](C(=O)N[C@H](C(=O)N(C)[C@H](/C=C(\C)C(=O)O)C(C)C)C(C)(C)C)C(C)(C)c1cc(C)cc(C)c1 | 1.23 | 0.55 | 44 | 85 | 88 | –
CN[C@H](C(=O)N[C@H](C(=O)N(C)[C@H](/C=C(\C)C(=O)O)C(C)C)C(C)(C)C)C(C)(C)c1cccc(Br)c1 | 4.1 | 1.8 | 148 | 90 | 84 | Effect (Mus musculus [9]): Active; MTD (Mus musculus [7]): 4 mpk; MED (Mus musculus [8]): 1 mpk
CCOC(=O)/C(C)=C/[C@H](C(C)C)N(C)C(=O)[C@@H](NC(=O)[C@@H](NC)C(C)(C)c1cccc(C)c1)C(C)(C)C | 525 | 21.9 | 2410 | 58 | 94 | –
CN[C@H](C(=O)N[C@H](C(=O)N(C)[C@H](/C=C(\C)C(=O)O)C(C)C)C(C)(C)C)C(C)(C)c1cc(C(F)(F)F)cc(C(F)(F)F)c1 | 19 | 17 | 457 | 60 | 93 | –
CN[C@H](C(=O)N[C@H](C(=O)N(C)[C@H](/C=C(\C)C(=O)O)C(C)C)C(C)(C)C)C(C)(C)c1ccccc1 [TALTOBULIN] | 2.4 | 1 | 81 | 91 | – | Effect (Mus musculus [10]): Active; Effect (Mus musculus [11]): Active; Effect (Mus musculus [12]): Active
CN[C@H](C(=O)N[C@H](C(=O)N(C)[C@H](/C=C(\C)C(=O)O)C(C)C)C(C)(C)C)C(C)(C)c1cccc(C)c1 | 0.65 | 0.23 | 19 | 90 | 89 | Effect (Mus musculus [13]): Active; Effect (Mus musculus [14]): Active; Effect (Mus musculus [15]): Active; MTD (Mus musculus [7]): 1.5 mpk; MED (Mus musculus [8]): <0.1 mpk
CN[C@H](C(=O)N[C@H](C(=O)N(C)[C@H](/C=C(\C)C(=O)O)C(C)C)C(C)(C)C)C(C)(C)c1ccsc1 | 6.6 | 2.1 | 724 | 88 | 96 | –
CN[C@H](C(=O)N[C@H](C(=O)N(C)[C@H](/C=C(\C)C(=O)O)C(C)C)C(C)(C)C)C(C)(C)c1cc(F)cc(F)c1 | 16.2 | 6.2 | 457 | 90 | 84 | –
CN[C@H](C(=O)N[C@H](C(=O)N(C)[C@H](/C=C(\C)C(=O)O)C(C)C)C(C)(C)C)C(C)(C)c1ccc(Cl)cc1 | 1.7 | 0.56 | 53 | 95 | 96 | –
CN[C@H](C(=O)N[C@H](C(=O)N(C)[C@H](/C=C(\C)C(=O)O)C(C)C)C(C)(C)C)C(C)(C)c1cccc(Cl)c1 | 3.2 | 1.14 | 91 | 91 | 88 | Effect (Mus musculus [16]): inactive; Effect (Mus musculus [17]): Active; MTD (Mus musculus [7]): 3 mpk; MED (Mus musculus [8]): 0.3 mpk
CN[C@H](C(=O)N[C@H](C(=O)N(C)[C@H](/C=C(\C)C(=O)O)C(C)C)C(C)(C)C)C(C)(C)c1ccc(C)cc1 | 2.6 | 1.5 | 55 | 95 | 94 | –
CN[C@H](C(=O)N[C@H](C(=O)N(C)[C@H](/C=C(\C)C(=O)O)C(C)C)C(C)(C)C)C(C)(C)c1cn(C)c2ccccc12 [HEMIASTERLIN] | 1 | 0.3 | 76 | – | – | inhibition (Bos taurus [18]): inactive
CCc1cccc(C(C)(C)[C@H](NC)C(=O)N[C@H](C(=O)N(C)[C@H](/C=C(\C)C(=O)O)C(C)C)C(C)(C)C)c1 | 1.8 | 0.79 | 62 | 88 | 90 | –
CN[C@H](C(=O)N[C@H](C(=O)N(C)[C@H](/C=C(\C)C(=O)O)C(C)C)C(C)(C)C)C(C)(C)c1ccc(C)c(C)c1 | 1.13 | 0.4 | – | 88 | 88 | IC50 (KB [19]): 39 nM; MTD (Mus musculus [7]): >1 mpk; MED (Mus musculus [8]): 0.2 mpk
